# According to ChEMBL document CHEMBL1124867, “Synthesis and antiviral activity of monofluoro and difluoro analogues of pyrimidine deoxyribonucleosides against human immunodeficiency virus (HIV-1)” (J Med Chem, 1990):
# How the values were obtained:
# C8166 [1] = assay: Antiviral activity against HIV-1 (RF strain) in C8166 cells; assay type: functional, cell-based; settings: Homo sapiens
# Procedure, shortened: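 HIV-1 RF strain in C8166 cells, 3-day incubation with compound at various concentrations (highest tested 100 μM). Virus in culture medium quantified by p24 antigen-capture ELISA (primary antiserum against p24, horseradish peroxidase detection), colour read spectrophotometrically and plotted against concentration; IC50 = concentration reducing virus levels by 50%.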
# C8166 [2] = assay: Concentration of compound that inhibits incorporation of radiolabeled amino acids by 50 %; assay type: functional; settings: Homo sapiens, read-out: CD50 (the source's name)
# Procedure, shortened: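 C8166 cells (2 × 10⁵) exposed to compound at various concentrations for 3 days, washed, then given ¹⁴C protein hydrolysate for a further 24 h. Cells harvested and washed, ¹⁴C incorporation counted by scintillation, radioactivity plotted against concentration; CD50 = concentration inhibiting label incorporation by 50%.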
Compound,IC50 (C8166 [1]),CC50 (C8166 [2])
O=c1ccn(C2OC(CO)CC2F)c(=O)[nH]1 (configuration not stated),> 100 µM,–
O=c1ccn(C2OC(CO)C=C2F)c(=O)[nH]1 (configuration not stated),> 100 µM,–
Nc1ccn(C2OC(CO)C(F)C2F)c(=O)n1 (configuration not stated),10 µM,> 100 µM
O=c1ccn(C2OC(CO)C(F)C2F)c(=O)[nH]1 (configuration not stated),> 100 µM,–
Nc1ccn([C@@H]2O[C@H](CO)C=C2F)c(=O)n1,10 µM,30 µM
Cc1cn([C@@H]2O[C@H](CO)C=C2F)c(=O)[nH]c1=O,100 µM,> 1000 µM
Nc1nc(=O)n(C2OC(CO)CC2F)cc1F (configuration not stated),> 100 µM,–
Cc1cn([C@H]2C[C@H](N=[N+]=[N-])[C@@H](CO)O2)c(=O)[nH]c1=O [ZIDOVUDINE],0.0085 µM,> 1000 µM
Nc1ccn([C@H]2CC[C@@H](CO)O2)c(=O)n1 [ZALCITABINE],0.125 µM,1000 µM
Nc1ccn([C@@H]2O[C@H](CO)C[C@@H]2F)c(=O)n1,0.7 µM,500 µM
Nc1ccn(C2OC(CO)CC2F)c(=O)n1 (configuration not stated),> 100 µM,–
